The full list was thinned out, with hits kept by preference.
INS promoter act = TRM-6 insulin promoter activation; hit rate 0.81% among 130,000; activation, % at 2 µM; TRM-6 cells (human fetal islet line), insulin promoter eGFP reporter, imaging; plate-scaled: unstimulated 0, stimulated control 100;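 active = activation at 2 µM above a set limit, confirmed on inspection of the cell images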;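 note: share of cells whose green reporter signal exceeds an intensity cutoff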
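Material: TRM-6 insulin promoter–eGFP reporter cells. Buffer or medium: Low-glucose (5.5 mM) medium with tamoxifen. Probe or stimulus: tamoxifen at 0.75 µM added at seeding for reporter induction. Times: tamoxifen pre-incubation 15 h overnight, then compound exposure 48 h at 37 °C. Detection: high-content imaging of fixed cells with Hoechst nuclear stain.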
Numbers without * were called inactive.

SMILES	INS promoter act
CN1/C(=C\C(=O)C(F)F)C(C)(C)c2ccccc21	5
CCOc1ccc(C(=O)NC(=S)Nc2ccccc2N2CCC(C)CC2)cc1[N+](=O)[O-]	-7
Cc1ccccc1-c1nc(CS(=O)(=O)CC(=O)Nc2cc(F)ccc2F)c(C)o1	0
COc1ccc(N2CCN(CCCNC(=O)Nc3ccccc3)CC2)cc1	229
O=C(CN1CCC(n2nnc3cc(F)ccc32)CC1)NNC(=O)c1ccccc1	-3
CCCCC(=O)Nc1ccc(C(=O)Nc2ccc3c(c2)OCO3)cc1	475*
CNS(=O)(=O)c1ccc(OC)c(-c2nnc3c4ccccc4c(C)nn23)c1	-7
O=C(CN1CCCc2ccccc21)NCCc1ccc(Cl)cc1	300*
CCCCC(=O)Nc1ncc2c(n1)CC(C)(C)CC2=O	-6
O=C(Nc1ccc(S(=O)(=O)N2CCCCC2)cc1)c1ccc(CN2CCc3ccccc3C2)cc1	3
CCCC(C(=O)NCc1ccco1)N(C(=O)CNS(=O)(=O)c1ccccc1)c1ccc(OC)cc1 (stereo not given)	122
COCCNS(=O)(=O)c1cc(F)ccc1OC	0
Nc1ccc2c3c(cccc13)C(=O)N(c1ccccc1)C2=O	165
CNC(=O)C1=C(C)NC(=S)NC1c1cc2c(cc1OC)CCCC2 (stereo not given)	-9
O=C(COc1ccccc1Br)NCc1ccccn1	0
COc1ccccc1N1CCN(/N=C\c2ccc(C)o2)CC1	8
COc1ccccc1CC(=O)Nc1cccc2c1CCCC2	8
CC1(C)CC(=O)/C(=C(\O)CCCN2C(=O)c3ccccc3C2=O)C(=NCCO)C1	0
O=C(CNC(=S)N(Cc1ccccc1)Cc1cccs1)NCc1ccc(F)cc1	0
O=C(NCc1ccco1)c1cc2ccc(O)cc2oc1=O	-92
COC(=O)CCN(C(=O)c1ccc(OC(C)=O)cc1)c1ccccn1	76*
Cc1ccc(S(=O)(=O)N(C)C)cc1-n1c(SCC(=O)Nc2ccc(F)cc2Cl)nc2ccccc2c1=O	0
Cc1ccc(-c2ccc(C(=O)O)c(C)n2)cc1	386*
CCCS(=O)(=O)c1c(S(=O)(=O)CCC)c2cc(-c3ccncc3)ccn2c1C(=O)OC	379*
Cc1ccc(-c2nnn(CC(=O)N(CC(=O)NC(C)C)c3cnc4ccccc4c3)n2)o1	-71
SMILES	INS promoter act
C=CCn1c(SCC(C)=O)nnc1-c1cc(-c2ccccc2)sc1N	-95
CCCn1nnc(NC(=O)c2ccc(Br)cc2)n1	-79
Cc1csc(NC(=O)C(NS(=O)(=O)c2ccc(Br)s2)c2ccccc2)n1 (stereo not given)	0
CCC/C(=N\NC(=O)c1ccc(CSc2nncn2C)cc1)c1ccccc1	-3
Cc1ccc(C(=O)NCc2ccco2)cc1S(=O)(=O)N1CCOCC1	5
O=C(Cc1ccccc1)N1CCN(C(=O)c2ccco2)CC1	529*
OCCNc1c2ccccc2nc2c(F)c(F)c(F)c(F)c12	181
CC(C)(C)C(=O)COC(=O)c1cc2ccccc2cc1O	-3
Cn1c(SCC(=O)NC(c2ccccc2)c2ccccc2)nnc1-c1cccs1	-4
COc1ccc(CNCC(=O)Nc2sccc2C#N)cc1	-6
CCCCNCCCOc1cccc(Cl)c1Cl	-3
Cc1cc(NNC(=O)c2ccccc2)nc(NNC(=O)c2ccccc2)n1	7
O=C(C1CC1)N(CCN(Cc1ccccc1)C(=O)C1CC1)Cc1ccccc1	250*
CC(=O)c1cccc(NC(=O)c2nccnc2C(=O)O)c1	-71
CCOC(=O)c1sc2nc(N3CCOCC3)c3c(c2c1N)CCN(C)C3	500*
O=C1c2ccccc2C(=O)N1OCCOCCOCCBr	3
COC(=O)C1=C(C)C(c2cccs2)NC(=O)N1C (stereo not given)	-3
C=CCNC(=O)/C(=C\C=C\c1ccccc1)NC(=O)c1ccc(OCCCC)cc1	-7
O=C(O)CCCCC1CCSS1 (stereo not given)	7
O=C1S/C(=C/c2ccc(N3CCOCC3)o2)C(=O)N1Cc1ccc(F)cc1	6
Cc1c(N=C/C=C2/N(C)c3ccccc3C2(C)C)c(=O)n(-c2ccccc2)n1C	30
O=C(O)CCCN1C(=O)c2ccc(C(=O)c3cccc([N+](=O)[O-])c3)cc2C1=O	0
Nn1c(SCC(=O)Nc2ccc3c(c2)OCO3)nnc1-c1ccccc1	-6
O=C(CSc1ncn[nH]1)NCCC(c1ccccc1)c1ccccc1	85*
Cc1nc(N(C)C)ncc1C(=O)O	2
SMILES	INS promoter act
COc1ccc(S(=O)(=O)CCc2nnc(NC(=O)c3cccs3)s2)cc1	-4
CCCS(=O)(=O)c1c(S(=O)(=O)CCC)c2c(C)cccn2c1C(N)=O	-86
COc1ccc(CCN2C(=O)c3[nH]nc(-c4ccccc4O)c3C2c2ccccc2)cc1OC (stereo not given)	-3
CCOc1cc(S(=O)(=O)Nc2ccccn2)ccc1F	464*
CCOC(=O)c1c(NC(=O)CN2CCOCC2)sc2c1CCCC2=O	-10
Cc1ccnc(N(C(=O)c2cccs2)C(=O)c2cccs2)c1	84*
Cc1ccc(-c2nc(SCC(=O)NCC3CCCO3)c(-c3ccc(Cl)cc3)[nH]2)cc1 (stereo not given)	2
Cc1cc(N=Nc2ccccc2)c(NCC(O)C(O)C(O)CO)cc1C (stereo not given)	-82
O=[N+]([O-])/C=C/c1cn(Cc2ccc(Cl)cc2)c2ccccc12	-3
COc1ccc(OC)c(NC(=O)CNC(=O)Cn2c(C)cc3ccccc3c2=O)c1	-10
COc1cccc(-c2nnc(SCC(=O)NCc3ccc4c(c3)OCO4)n2Cc2ccco2)c1	-4
CN(C)C(/C=C/Nc1ccc([N+](=O)[O-])cc1)=C(C#N)C#N	-9
CC(C)Cn1c(N)c(C(=O)CSc2ccc3c(c2)OCCO3)c(=O)n(C)c1=O	168*
Cc1ccc(-n2nnnc2-c2ccco2)cc1	0
O=C(c1cc(-c2ccccc2)on1)N1CCN(Cc2ccc3c(c2)OCO3)CC1	-5
O=C(Nc1cccnc1)c1ccc(COc2ccccc2Cl)o1	0
CCOC(=O)C(C)n1nc(/C=C/c2ccccc2)ccc1=O (stereo not given)	0
O=C(C1=C(O)C(=O)N(CCCN2CCOCC2)C1c1ccccn1)c1cc2ccccc2o1 (stereo not given)	0
CSc1nc(=NC(C)=O)ss1	4
Cc1ccc(C(=O)N/C(=C\c2ccc(-c3cccc([N+](=O)[O-])c3)o2)C(=O)NC(C)(C)C)cc1	-7
Cc1ccccc1C(=O)O/N=C(\N)c1ccncc1	508*
COc1c(Cl)cc(-c2noc(C)c2C(=O)NCc2ccc3c(c2)OCO3)cc1Cl	0
O=C1/C(=C/c2ccc(N3CCCC3)cc2)NC(=S)N1C1CC1	186*
C=CCn1c(CCNC(=O)c2cccs2)nnc1SCC(=O)c1ccc(Br)cc1	-7
CN(C)c1ccc(/C=C2/C(=O)N(c3ccc([N+](=O)[O-])cc3)N=C2N2CCOCC2)cc1	-3
